# DENV2 CPE = protects cells from dengue virus 2 cytopathic effect; AID 651640; 350,000 compounds, 1.7% hits; CPE inhibition, % at 9.99 µM; DENV2-infected cells, cytopathic effect rescue, plate reader; in the data active = CPE inhibition above about 20%, passing the limit was not always enough; inconclusive = no clear call, values can overlap the other calls; tested in BHK-21 cells;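 note: 0% = median of neutral control wells and 100% = median of positive control wells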
# FN deposition inh = fibronectin deposition inhibition | AH1F fibroblasts, Alexa488-fibronectin deposition fluorescence, overnight | inhibition, % at 12.6 µM | 350,000 compounds, 0.086% hits;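 active = mean inhibition across replicates of 30% or more, regardless of how many single replicates reach that level; inconclusive = mean under 30% yet at least half of replicates reach 30%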;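 note: positive control wells lacked labelled fibronectin entirely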
#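 test system = AH1F fibroblasts assembling fluorescent fibronectin matrix | quantity = 10000 AH1F cells per well | buffer or medium = DMEM plus 2% serum, read in PBS | doses = single dose, pinned | incubation = 1 h cell attachment, overnight exposure to compound and label | detection = fluorescence at 485 nm excitation, 525 nm emission | read-out basis = inhibition from reduced deposited-fibronectin fluorescence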
# Xi reactivation = reactivates the inactive X chromosome in mouse fibroblasts; 360,000 compounds, 0.055% hits; XiGFP mouse fibroblasts, % GFP-positive cells imaging, 3 d; cells co-treated with 5-aza-dC sensitizer; scaled so ellipticine positive control = 100%; AID 743238; activation, % at 7.58 µM;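 active = mean normalized replicate activation at least 10% and every replicate at or above 10%; inconclusive = only one of the two criteria met; inactive = mean below 10% and not all replicates reach 10%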;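 note: 0% = median of on-plate neutral control wells and 100% = ellipticine 6 µM median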
#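 System: 68-5-11 XiGFP fibroblast line | Buffer or medium: DMEM containing 5-aza-dC | Compound: Single point | Times: Compounds 3 days, fix/stain 15 min at room temperature | Benchmarks: Positive control ellipticine, 6 µM final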
# Cneo AK release = Cryptococcus neoformans lysis via adenylate kinase release; C. neoformans lysis, adenylate kinase release luminescence, 4 h; normalised: neutral wells 0, clomiphene wells 100; lysis activity, % at 15 µM; 360,000 compounds, 0.2% hits; AID 651654;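 active = mean lysis activity across replicates of at least 80%, whatever share of replicates individually reach that level; inactive = mean lysis activity below 80%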
#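 Material: C. neoformans cells | Amount: Yeast cell density of 5 × 10^6 cells/mL | Medium: Fresh YPD growth medium | Dosing: Single dose | Times: Static 4 h at 37 °C with compound, 1 h detection | Detection: AK luminescence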
# PGC1a acetyl inh = lowers PGC1a acetylation signal in U2OS cells | 350,000 compounds, 0.17% hits | inhibition, % at 15.6 µM | AlphaScreen anti-acetyl-lysine; with virally co-expressed GCN5 acetyltransferase;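 active = every replicate shows inhibition of at least 40%; inconclusive = mean inhibition at least 40% but some replicate below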;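 note: 0% = neutral control wells and 100% = positive control wells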
# F508del corr = correctors of CFTR F508del function in bronchial epithelial cells; CFBE cells, YFP halide quenching; stimulated with forskolin plus potentiator P3; % fluorescence drop versus neutral controls; activity (quench increase), % at 7.58 µM; 350,000 compounds, 0.36% hits; AID 720511;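 active = mean added fluorescence quench of at least 8% versus neutral control, with both replicates also reaching 8%; inconclusive = only one of the mean or replicate conditions met; inactive = mean below 8% and not both replicates reaching 8%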;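 note: cells transiently co-express mutant CFTR-F508del with the halide-sensitive YFP; corrector assay measuring rescue of mutant channel to the surface after 24 h compound exposure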
# Starred values were filed as active, the others as inactive; ? = inconclusive; nt = not tested or not shown; ! = repeats disagree. A selection: hits, their analogues and other compounds. The true share with any hit is near 1.9%.
SMILES,DENV2 CPE,FN deposition inh,Xi reactivation,Cneo AK release,PGC1a acetyl inh,F508del corr
C[C@@H]1CN([C@@H](C)CO)C(=O)Cc2cc(NS(=O)(=O)c3cn(C)cn3)ccc2O[C@@H]1CN(C)CC1CC1,2,-10,1,-7,6,-1
CN(C)C(=O)c1cccc(-c2ccccc2[C@H]2[C@@H](C#N)N(C(=O)C3CC3)[C@@H]2CO)c1,69*,-5,0,nt,2,-1
CCCNC(=O)C[C@@H]1CC[C@H]2[C@@H](COC[C@H](O)CN2C(=O)Nc2ccccc2OC)O1,9,1,0,0,1,-1
O=S(=O)(N[C@H]1CC[C@H](CCn2cc(-c3cccc(F)c3)nn2)O[C@@H]1CO)c1ccc(F)cc1,2,-15,0,-6,17,1
CO[C@H]1CN(C)C(=O)c2cc(NS(C)(=O)=O)ccc2OC[C@@H](C)NC[C@H]1C,0,-11,0,nt,-4,-3
CCS(=O)(=O)N1CCCCN2[C@H](C1)[C@@H](c1ccc(-c3ccc(C#N)cc3)cc1)[C@@H]2CO,41*,nt,0,91*,9,0
O=C(CN1CCOCC1)N1CCCCN2[C@H](CO)[C@@H](c3ccc(C#Cc4ccccc4F)cc3)[C@H]2C1,27*,nt,0,-2,7,1
CCN(C(=O)CN1CCN(c2ccccc2F)CC1)c1c(N)n(Cc2ccccc2)c(=O)[nH]c1=O,1,3,0,nt,-2,0
C[C@H]1CN([C@@H](C)CO)C(=O)c2cc(NS(=O)(=O)c3cn(C)cn3)ccc2O[C@@H]1CN(C)CC1CCCCC1,0,-8,0,6,1,-5
COc1ccc(N(C)S(=O)(=O)c2cccc(C(=O)NC3CCCC3)c2)cc1,1,nt,0,1,-15,4
O=C(Nc1cccc(F)c1)N[C@H]1CC[C@H](CCNS(=O)(=O)c2cccc(Cl)c2)O[C@@H]1CO,nt,nt,1,105*,8,-2
COc1ccccc1NC(=S)N(Cc1ccco1)Cc1cc2cc(C)cc(C)c2[nH]c1=O,0,1,0,0,-27,10*
O=C(Nc1cccc(C(=O)O)c1)/C(=C\c1ccccc1)NC(=O)c1ccco1,27*,-1,1,-1,-3,4
CN(C)C(=O)C[C@@H]1CC[C@@H]2[C@H](COC[C@H](O)CN2Cc2ccc(C(F)(F)F)cc2)O1,5,-4,0,-2,-7,0
CN(C)CC(=O)N1[C@H](CO)[C@@H](c2ccccc2)C12CN(CC1CCOCC1)C2,20*,5,0,nt,-6,2
C[C@@H]1CCCCO[C@@H](CN(C)Cc2ccc(Cl)c(Cl)c2)[C@@H](C)CN([C@H](C)CO)C(=O)c2cc(NC(=O)Nc3ccccc3)ccc2O1,-12,-11,0,42,9,-2
O=C(c1ccccc1)N1CC[C@@H]2[C@H](CO)Nc3ccc(C#Cc4cccc(F)c4)cc3[C@@H]21,116*,25,0,-8,2,0
CC(=O)NC(c1cc(Cl)c2ccccc2c1O)C(C)C (configuration not stated),nt,2,0,-3,nt,0
O=C1CCC2c3ccc4ccccc4c3CCN12 (configuration not stated),nt,30*,nt,10,9,nt
CCN(C(=O)CSc1nnc(C)n1-c1ccc(C)cc1)c1c(N)n(Cc2ccccc2)c(=O)[nH]c1=O,3,0,0,-2,nt,20*
N=C1/C(=C/c2cccn2CCOc2ccccc2)C(=O)N=C2SC=C(c3ccccc3)N12,-1,1,0,4,-8,13*
COc1ccc2c(c1)OC[C@H]1[C@H]2N2C(=O)c3ccc(F)cc3NC(=O)[C@@]2(C)[C@H]1c1ccccc1,55*,11,0,-4,-14,-1
Cc1nn2cc(-c3cccc(Cl)c3)cnc2c1Br,?,3,0,nt,3,9.5*
O=S(=O)(c1cccc(C(F)(F)F)c1)N1CCN(CC(O)COCc2ccccc2)CC1 (configuration not stated),63*,1,0,0,-4,1
O=C1NC(c2ccccc2)=CC(c2ccccc2O)N1 (configuration not stated),145*,-1,1,1,nt,3
SMILES,DENV2 CPE,FN deposition inh,Xi reactivation,Cneo AK release,PGC1a acetyl inh,F508del corr
O=C(C[C@@H]1CC[C@@H]2[C@H](COC[C@H](O)CN2C(=O)c2ccccc2)O1)Nc1ccc(-c2ccccc2)cc1,44*,-1,0,-1,-14,1
CCC(=O)N[C@@H]1C=C[C@H](CC(=O)NCC2CCCCC2)O[C@H]1CO,-1,nt,1,87*,11,2
O=C(C1CCC1)N1CC2(C1)[C@H](c1ccccc1)[C@H](CO)N2C(=O)c1cccnc1,1,-1,0,nt,5,-3
C[C@@H]1CN([C@@H](C)CO)C(=O)Cc2cc(NS(=O)(=O)c3cn(C)cn3)ccc2O[C@H]1CN(C)Cc1ccccc1,25*,nt,0,-2,nt,-3
C[C@@H]1CN([C@H](C)CO)C(=O)c2ccccc2-c2ccccc2CO[C@H]1CN(C)C(=O)Nc1ccccc1,1,-7,0,0,-6,-1
Cc1noc(C)c1NC(=O)N(C)C[C@H]1Oc2ccc(NC(=O)CCN3CCOCC3)cc2C(=O)N([C@H](C)CO)C[C@H]1C,-19,nt,0,59,-2,-1
O=C(Nc1ccccc1F)N[C@@H]1CC[C@H](CCNC(=O)C2CCCC2)O[C@@H]1CO,-6,-2,0,-1,-9,1
CCCn1c(=N)n(CC(O)COc2ccc(C)cc2)c2ccccc21 (configuration not stated),41*,-20,0,nt,30,0
O=C1NC(=Nc2ccccc2)S/C1=C\c1cccnc1,16,7,0,nt,nt,0
CCCNC(=O)C1CCN(S(=O)(=O)c2c(C)noc2/C=C\c2ccc(OC)cc2)CC1,1,8,0,-4,nt,1
CO[C@@H]1CN(C)C(=O)c2ccc(NC(=O)c3cccnc3)cc2OC[C@@H](C)N(CC2CC2)C[C@H]1C,-1,6,0,0,1,-1
Cc1ccc(S(=O)(=O)N2C[C@H]3[C@H]4C(=O)N(C)C(=O)[C@H]4CC(=O)[C@H]3[C@@H]2c2ccccc2F)cc1,-1,-2,0,10,10,8.4*
CN(C[C@@H]1N[C@H](CO)[C@H]1c1ccccc1)C(=O)c1ccccn1,-14,-7,0,3,-2,8.6*

# Assay outcomes: PubChem BioAssay, Broad Institute
